Measurements collected from several papers.
Each line is one published result; the experiments were not run side by side.
FGFR3 G697C: Fibroblast growth factor receptor 3 (FGFR3, Homo sapiens, UniProt P22607, G697C)
FGFR3: Fibroblast growth factor receptor 3 (FGFR3, Homo sapiens, UniProt P22607)

`O=C(c1ccc(Nc2nccc(-c3cc4ccccc4s3)n2)cc1)N1CCC(N2CCCC2)CC1` gave a remaining binding of 77% (FGFR3 G697C; binding, competition with immobilised ligand; 1 µM).
With `COc1ccc2cc(OCC3(C(=O)O)CN(C(=O)c4ccc(F)cc4)C3)ccc2c1` the remaining binding was 100% (FGFR3; cell-free assay, competition with immobilised ligand; 1 µM).
For `O=C(NCCCN1CCOCC1)c1ccc(Nc2nccc(-c3cc4ccccc4s3)n2)cc1`, the remaining binding was 79% (FGFR3 G697C; binding, competition with immobilised ligand; 1 µM).
For `c1cnn2ncc(-c3ccnc(N4CCC45COC5)n3)c2c1`, the remaining binding was 100% (FGFR3; binding; 1 µM).
`O=C(c1ccc(Nc2ncc(Cl)c(-c3ccc(Cl)s3)n2)cc1)N1CCC(N2CCCC2)CC1` gave a remaining binding of 4.9% (FGFR3 G697C; binding, competition with immobilised ligand; 1 µM).
`C[C@@H](c1ccc(-n2cnc3c(N)ncnc32)cc1)N1CCc2nn(C)c(Cc3ccccc3)c2C1=O` gave a remaining binding of 96% (FGFR3 G697C; binding, competition with immobilised ligand; 0.1 µM).
For `C[C@@H]1CN(c2ccc3ncc(-c4ccc5[nH]nc(C6CC6)c5c4)n3n2)C[C@H](C)O1`, the remaining binding was 100% (FGFR3; binding, competition with immobilised ligand; 0.5 µM).
With `O=C(NCCCN1CCOCC1)c1ccc(Nc2ncc(Cl)c(-c3ccc(Cl)s3)n2)cc1` the remaining binding was 32% (FGFR3 G697C; binding, competition with immobilised ligand; 1 µM).
With `CN(CCCC(F)(F)F)c1nccc(-c2cnn3ncccc23)n1` the remaining binding was 93% (FGFR3; binding; 1 µM).
`Cc1cnc(Nc2ccc(C(=O)N3CCC(N4CCCC4)CC3)cc2)nc1-c1cc2ccccc2s1` gave a remaining binding of 16% (FGFR3 G697C; binding, competition with immobilised ligand; 1 µM).
The remaining binding of `c1cncc(-c2cccc(Nc3nccc(NC4CCCCC4)n3)c2)c1` is reported as 51% (FGFR3 G697C; binding, competition with immobilised ligand; 10 µM).
With `CCCCN(CCCC)C(=O)CN1C[C@@H](c2cc(OC)c3c(c2)OCO3)[C@H](C(=O)O)[C@H]1CC(C)(C)CCC` the remaining binding was 88.5% (FGFR3; cell-free assay, competition with immobilised ligand; 1 µM).
The remaining binding of `N#Cc1ccccc1CSc1nnc2c(n1)[nH]c1ccccc12` is reported as 88% (FGFR3; binding, competition with immobilised ligand; 10 µM).
`CN1CCN(c2ccc(Nc3nccc(-c4ccccc4)n3)cc2C(F)(F)F)CC1` gave a remaining binding of 86% (FGFR3 G697C; binding; 10 µM).
`CC1CCCN1c1nccc(-c2cnn3ncccc23)n1` (stereo not drawn) has a remaining binding of 100% (FGFR3; binding; 1 µM).
`CCN1CCN(Cc2ccc(C(=O)Nc3ccc(C)c(Oc4ccc5c(c4)CC(=O)N5)c3)cc2C(F)(F)F)CC1` has a remaining binding of 100% (FGFR3; binding, competition with immobilised ligand; 1 µM).
`O=C(Nc1c[nH]nc1C(=O)NC1CCNCC1)c1cc(F)cc(F)c1` has a remaining binding of 100% (FGFR3 G697C; binding, competition with immobilised ligand; 1 µM).
`COc1ccc2c(c1)O[C@@H](c1ccc(OC)c(OC)c1)C[C@H]2NC(=O)C1(c2ccc3c(c2)OC(F)(F)O3)CC1` gave a remaining binding of 89% (FGFR3; cell-free assay, competition with immobilised ligand; 1 µM).
The remaining binding of `FC(F)(F)Oc1cccc(-c2cnc3ccc(-c4ccncc4)nn23)c1` is reported as 86% (FGFR3; cell-free assay, competition with immobilised ligand; 5 µM).
The remaining binding of `O=C(NCC1CCOCC1)c1n[nH]cc1NC(=O)c1c(F)cccc1F` is reported as 100% (FGFR3 G697C; binding, competition with immobilised ligand; 1 µM).
`CCCOc1ccc([C@H]2[C@H](C(=O)O)[C@@H](c3ccc4c(c3)OCO4)CN2CC(=O)Nc2c(CC)cccc2CC)cc1` gave a remaining binding of 85% (FGFR3 G697C; cell-free assay, competition with immobilised ligand; 1 µM).
With `COc1cnc(Nc2cccc(S(N)(=O)=O)c2)nc1N1CCN(c2ccccc2)C(=O)C1` the remaining binding was 100% (FGFR3; binding, competition with immobilised ligand; 1 µM).
With `CS(=O)(=O)c1cc(C2(NC(=O)c3cncc4c3cnn4-c3ccc(F)cc3)CC2)ccn1` the remaining binding was 100% (FGFR3; cell-free assay, competition with immobilised ligand; 1 µM).
With `Nc1ncc2c(n1)-c1c([nH]c3ccc(C#CC4CC4)cc13)CCCC2` the remaining binding was 95% (FGFR3; binding, competition with immobilised ligand; 1 µM).
`C[C@@H](c1cccc(C#N)c1)n1cc(Cl)cc(C(N)=O)c1=N` has a remaining binding of 79% (FGFR3 G697C; cell-free assay, competition with immobilised ligand; 1 µM).
For `CN(C)c1nccc(-c2cnn3ncccc23)n1`, the remaining binding was 65% (FGFR3 G697C; binding; 1 µM).
`CC(=O)N1CCC(c2ccc(C(=O)NC(=N)N)cc2C(F)(F)F)CC1` has a remaining binding of 98% (FGFR3 G697C; cell-free assay, competition with immobilised ligand; 1 µM).
For `C[C@@H]1CCN(c2nccc(-c3cnn4ncccc34)n2)C1`, the remaining binding was 90% (FGFR3; binding; 1 µM).
For `CNC(=O)[C@@H]1CC[C@@H](n2c(-c3ccc4cnccc4c3)nc3ccc(C(=O)NCc4cccc(C(N)=O)c4)cc32)C1`, the remaining binding was 100% (FGFR3; binding, competition with immobilised ligand; 1 µM).
The remaining binding of `CN(C)c1nccc(-c2cnc3ncccn23)n1` is reported as 99% (FGFR3 G697C; binding; 1 µM).
For `C=CC(=O)N1CCC(C(=O)NCC(=O)N2CCN(c3nc(-c4cnc(N)nc4C(F)F)nc(N4CCOCC4)n3)CC2)CC1`, the remaining binding was 99% (FGFR3 G697C; binding, competition with immobilised ligand; 1 µM).
For `O=C(c1ccc(Nc2ncc(Cl)c(-c3cc4ccccc4s3)n2)cc1)N1CCC(N2CCCC2)CC1`, the remaining binding was 34% (FGFR3 G697C; binding, competition with immobilised ligand; 1 µM).
`COc1ncc2cc3ccccc3nc2c1C#N` gave a remaining binding of 96% (FGFR3 G697C; cell-free assay, competition with immobilised ligand; 5 µM).
With `CCC(=O)N[C@H]1CC[C@@H](C(=O)N(C)c2ccc(-c3nc4ccccc4o3)cc2)C1` the remaining binding was 100% (FGFR3 G697C; cell-free assay, competition with immobilised ligand; 1 µM).
For `N[C@@H]1CCN(c2nccc(-c3cnn4ncccc34)n2)C1`, the remaining binding was 100% (FGFR3 G697C; binding; 1 µM).
The remaining binding of `COc1cnc(Nc2cccc(S(N)(=O)=O)c2)nc1N1CCN(c2ccccc2)CC1` is reported as 98% (FGFR3; binding, competition with immobilised ligand; 1 µM).
